PGC1a acetyl inh: PGC1a acetylation modulation, inhibitor mode; 0.17% of 350,000 active; U2OS PGC1a acetylation, AlphaScreen anti-acetyl-lysine; with virally co-expressed GCN5 acetyltransferase; inhibition, % at 15.6 µM;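 active = every replicate shows inhibition of at least 40%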;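 note: 0% = neutral control wells and 100% = positive control wells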
ERAP1 HTS inh: ERAP1 (human) enzyme inhibition; AID 652197; 0.15% of 340,000 active; inhibition, % at 10.7 µM; recombinant ERAP1, Leu-AMC fluorescence, 60 min;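 active = mean replicate inhibition of at least 30%, or all replicates individually reaching that 30% level; inactive = mean below 30% and not every replicate reaching it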;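 note: 0% = neutral control wells and 100% = L-leucinethiol positive control wells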
FGF22 binding: FGF22 (human) thermal shift binding; activity (Tm shift, normalised), % at 9.99 µM; Q9HCT0; recombinant FGF22 thermal shift, SYPRO orange fluorescence; percent of sucrose octasulfate shift, DMSO zero; 1.5% of 340,000 active;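 active = mean Tm shift, scaled 0 neutral to 100 positive control, at about 1.3% or above, every replicate too, limit read from the data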
Target sequence (Q9HCT0 whole entry, looked up): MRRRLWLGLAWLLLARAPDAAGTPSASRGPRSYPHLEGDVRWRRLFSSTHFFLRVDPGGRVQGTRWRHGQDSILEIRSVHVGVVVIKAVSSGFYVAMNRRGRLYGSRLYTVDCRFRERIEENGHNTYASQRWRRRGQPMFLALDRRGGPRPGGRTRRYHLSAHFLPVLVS
SIRT5 inh: sirtuin-5 (human) deacylase inhibition. Purified SirT5, succinyl-peptide AMC, trypsin-coupled fluorescence. 1.1% of 330,000 active. inhibition, % at 15 µM. Q9NXA8; in the data active = inhibition above about 15%
FN deposition inh: fibronectin deposition inhibition; AH1F fibroblasts, Alexa488-fibronectin deposition fluorescence, overnight; inhibition, % at 12.6 µM; 0.086% of 350,000 active; AID 743247;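 active = mean inhibition across replicates of 30% or more, regardless of how many single replicates reach that level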;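 note: positive control wells lacked labelled fibronectin entirely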
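Material – AH1F fibroblast monolayer, labelled fibronectin deposition · Reagent – labelled fibronectin 24 nM · Timing – 1 h adhesion, overnight exposure · Measured by – fluorescence at 485 nm excitation, 525 nm emission · Read-out – inhibition of fibronectin deposition signal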
The depositor's hits bear a star; nt = no result given. A selection: hits, their analogues and other compounds. The true share with any hit is near 2.2%.

SMILES	PGC1a acetyl inh	ERAP1 HTS inh	FGF22 binding	SIRT5 inh	FN deposition inh
COC(=O)[C@H]1[C@H](CO)[C@H]2Cn3c(ccc(-c4ccccc4F)c3=O)[C@@H]1N2Cc1cccnc1	nt	1	0	-3	nt
COC1CCC(OC2CC(C3(C)CCC4(CC(O)C(C)C(C(C)/C=C(\C)C(=O)C(C)CC(C)C(=O)O)O4)O3)OC3(OC(C4OC(O)(CO)C(C)CC4C)CC3C)C2C)OC1C (stereo not drawn)	1	0	0	24*	-7
Cn1ncnc2c(=O)n(C)c(=O)nc1-2	100*	nt	nt	nt	nt
CC(=O)OCC12CC(OC(=O)CC(C)C)C(C)=CC1OC1C(O)C(OC(C)=O)C2(C)C12CO2 (stereo not drawn)	74*	-1	0	nt	9
C=CC1CN2CCC1C[C@@H]2CO (stereo partly drawn)	20	-3	0	0	nt
COc1ccc(NC2(C#N)CCCCC2)cc1	nt	nt	1	nt	1
COc1ccc(-n2c(/C=C3\C(=O)Nc4ccccc43)nc3ccccc3c2=O)cc1	9	0	0	112*	nt
NC(=S)/N=C/c1c(O)[nH]c(=O)[nH]c1=O	1	22	43*	1	-9
O=C(O)[C@@H]1[C@@H](CO)[C@@H]2Cn3c(ccc(-c4ccc(F)cc4)c3=O)[C@H]1N2CC1CCCCC1	nt	2	0	-2	nt
COC(=O)[C@H]1[C@H](CO)[C@H]2Cn3c(ccc(C4=CCCCC4)c3=O)[C@@H]1N2C(=O)CC1CC1	-9	2	0	-20	nt
Cc1ccc(OCCSC2=NN2c2cc(C)nc(N)n2)cc1	nt	2	0	21*	nt
COC(=O)[C@H]1[C@H](CO)[C@H]2Cn3c(ccc(-c4cccc(F)c4)c3=O)[C@@H]1N2Cc1cccnc1	nt	-1	0	-9	nt
CCCCN1CCC(C#N)(Nc2ccccc2)CC1	11	3	nt	22*	13
COc1cccc(N2C(=O)NC(=O)/C(=C/c3ccc4c5c(cccc35)CC4)C2=O)c1	nt	5	0	37*	-4
CCN1C[C@]2(CO)CC[C@H](OC)[C@@]34C2[C@H](OC)[C@@](O)(C13)[C@@]1(O)C[C@H](OC)[C@H]2C[C@@H]4[C@@H]1[C@H]2OC	2	-4	0	24*	1
COc1ccc(C#Cc2ccc([C@@H]3[C@H]4CN(C(=O)Cc5ccccc5)CCCCN4[C@H]3CO)cc2)cc1	-1	2	-1	-1	nt
CC(=O)OC1(c2ccccc2)CCN(C)CC1(C)C (stereo not drawn)	1	-3	0	15*	-13
C=CCNC(=S)/N=C/c1c(O)[nH]c(=O)[nH]c1=O	nt	8	0	0	0
O=C(Cc1ccccc1)N1C[C@@H]2[C@H](c3ccccc31)[C@H](CO)N2Cc1ccccc1	-10	-2	0	1	nt
C[C@H]1O[C@@H](OC2CC[C@]3(C=O)[C@H]4CC[C@]5(C)[C@@H](C6=CC(=O)OC6)CC[C@]5(O)[C@@H]4CC[C@]3(O)C2)CC2OC(C)(C)OC21 (stereo partly drawn)	nt	-3	0	3	17
O=[N+]([O-])c1ccc(N2CCOCC2)c2c1no[n+]2[O-]	84*	-1	0	nt	30
O=[N+]([O-])c1ccc(N2CCOCC2)c2cccnc12	nt	4	0	0	-3
CS(=O)(=O)N1CC2NC(C1)C2c1ccc(Br)cc1 (stereo not drawn)	nt	nt	nt	nt	-13
CCN1C[C@]2(COC)CC[C@H](OC)[C@@]34C1[C@]1(OCO[C@@]15C[C@H](OC)[C@H]1C[C@@H]3[C@@H]5[C@H]1OC)[C@@H](O)[C@H]24	3	-1	0	-3	0
CCSC1=NN1c1cc(C)nc(N)n1	13	1	0	1	-5
C[C@@H]1O[C@@H](O[C@H]2C[C@@H](O)[C@]3(CO)[C@H]4[C@H](O)C[C@]5(C)[C@@H](C6=CC(=O)OC6)CC[C@]5(O)[C@@H]4CC[C@]3(O)C2)[C@H](O)[C@H](O)[C@H]1O	83*	nt	nt	nt	nt
O=C1OCCC1C(=O)c1ccccc1 (stereo not drawn)	nt	0	44*	nt	0
CC(C)N=C(NC(C)C)N1CC1	4	-2	43*	nt	-9
CNC(=O)Oc1cc2c(cc1C(C)(C)C)CCC2	19	-2	44*	nt	6
